# Screening data deposited in PubChem by The Scripps Research Institute Molecular Screening Center.
# Most compounds without a hit are left out; they make up all but 2.2% or so of the library.
# CHRM1 PAM = positive allosteric modulators of human M1 muscarinic receptor; 360,000 compounds, 0.088% hits; activation, % at 3 µM; P11229; AID 588819; CHO-K1 hM1, Fluo-8 calcium fluorescence, ACh EC20; 0% = ACh EC20, 100% = maximal ACh; in the data active = activation above about 19%, passing the limit was not always enough
# Target sequence (P11229 whole entry, looked up): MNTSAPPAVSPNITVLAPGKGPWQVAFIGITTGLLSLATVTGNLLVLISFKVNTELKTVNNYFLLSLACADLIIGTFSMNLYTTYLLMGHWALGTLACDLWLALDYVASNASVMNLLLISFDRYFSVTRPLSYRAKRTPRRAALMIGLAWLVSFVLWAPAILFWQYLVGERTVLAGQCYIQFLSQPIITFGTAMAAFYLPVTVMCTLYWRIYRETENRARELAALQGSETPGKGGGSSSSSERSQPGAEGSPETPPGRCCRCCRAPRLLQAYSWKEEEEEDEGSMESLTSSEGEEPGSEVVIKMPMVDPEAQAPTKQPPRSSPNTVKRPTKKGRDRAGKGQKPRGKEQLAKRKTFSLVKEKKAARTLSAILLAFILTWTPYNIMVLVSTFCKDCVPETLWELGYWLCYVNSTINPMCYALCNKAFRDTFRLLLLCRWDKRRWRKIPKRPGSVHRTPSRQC
# CHRM1 antagonist = antagonists of human M1 muscarinic receptor. inhibition, % at 3 µM. 360,000 compounds, 1.3% hits. CHO-K1 hM1, Fluo-8 calcium fluorescence, ACh EC80 antagonist;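 active = percent inhibition above its own plate's cutoff, namely the mean of that plate's compound wells plus 3 SD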;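 also: peak over basal fluorescence ratio during 140 s after agonist addition; 0% = ACh EC80 plus DMSO and 100% = DMSO alone without agonist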
# M5 PAM = CHRM5 positive allosteric modulation | CHO-K1 hM5, Fluo-8 calcium, ACh EC20 PAM; 0% = ACh EC20, 100% = ACh EC100 | activation, % at 3 µM | 360,000 compounds, 0.3% hits | AID 624038;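 active = activation above the run cutoff, the mean activation of all test compounds plus 3 SD, cut at about 18% in these data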
#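 system = human M5 receptor in CHO-K1 cells | compound = one concentration, 3 µM final (nominal) | schedule = Post-acetylcholine fluorescence recording 140 s | signal = Fluo-8 calcium dye fluorescence, kinetic read | benchmarks = low control EC20 acetylcholine (0%), high control EC100 acetylcholine (100%) | repeats = singlicate, one well per test compound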
# M5 antag = antagonists of human muscarinic M5 receptor (CHRM5) | CHO-hM5 cells, Fluo-8 calcium fluorescence, ACh EC80 | inhibition, % at 3 µM | 360,000 compounds, 0.59% hits | AID 624040;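 active = inhibition above a per-plate cutoff, the mean of that plate's test compounds plus 3 SD, cut at about 27% in these data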;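 also: 0% = acetylcholine EC80 with DMSO and 100% = DMSO without agonist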
# CHRM1 agonist = human M1 muscarinic receptor agonism | P11229 | CHO-K1 hM1, Fluo-8 calcium fluorescence, agonist mode; 0% DMSO, 100% acetylcholine EC100 | activation, % at 3 µM | 360,000 compounds, 0.33% hits;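 active = activation above the run's mean compound activation plus 3 SD, cut at about 16% in these data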;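 also: peak over basal fluorescence ratio within a 140 s kinetic read after compound addition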
# CHRM5 agonist = agonists of human muscarinic M5 receptor (CHRM5); P08912; CHO-K1 hM5 cells, Fluo-8 calcium fluorescence; 0% DMSO wells, 100% maximal acetylcholine response; activation, % at 3 µM; 360,000 compounds, 0.19% hits;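 active = activation above the run's mean over test compounds plus 3 SD, cut at about 23% in these data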;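 also: signal is peak over basal fluorescence ratio across the kinetic read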
# * = called active by the depositor.
SMILES,CHRM1 PAM,CHRM1 antagonist,M5 PAM,M5 antag,CHRM1 agonist,CHRM5 agonist
CCc1ccc(CN2CCC(n3nccc3NC(=O)C3CCCC3)CC2)cc1,6,-8,-9,10,0,-3
Cn1c(=O)n(Cc2ccc(F)cc2)c(=O)c2c1nc1n2CCN1Cc1ccco1,0,7,0,3,-4,5
COc1ccc(C2C(C(=O)NCc3ccco3)CCC(=O)N2c2ccc(OC)cc2)cc1 (stereo unspecified),7,-2,46*,3,0,-4
Cc1cc2nc(C)n(CCCNC(=O)Nc3ccc(C#N)cc3)c2cc1C,-22,57*,1,1,-6,-6
O=C(CSc1nnc(Cn2nnc3ccccc32)o1)N(Cc1ccc(F)cc1)c1ccccc1,-10,26,-15,37*,-2,1
CC[C@]12c3[nH]c4cc(-c5ccco5)ccc4c3CCN1C(=O)[C@@H](CC(=O)NCCCN(C)C)C[C@@H]2C(=O)N1CCN(C(=O)C2CC2)CC1,-14,21*,8,-17,-10,0
Cc1ccc2c(c1)[C@H]1[C@H](CO2)[C@H](c2ccccc2)[C@]2(C)C(=O)N(Cc3ccc(F)cc3)CC(=O)N12,-1,10,-3,13,4,24*
COc1ccccc1/C=C/CN1CCC(Oc2ccc(C(=O)N3CCCC3)cc2)CC1,-23,73*,-10,7,-6,-6
CCOC(=O)N1CCN(C(=O)C(NC(=O)c2ccc(C(C)(C)C)cc2)C(C)C)CC1 (stereo unspecified),10,-15,5,-5,-7,-1
CC(=O)Nc1ccc(C2=CC(=O)C[C@H](c3ccc(Cl)cc3)C2)cc1,7,-9,-4,2,-3,-1
O=C(COc1ccc(Br)cc1)NNC(=O)c1ccc(-n2cncn2)c([N+](=O)[O-])c1,8,-10,-4,8,0,2
CC(C)(C)OC(=O)NCCCCCNC(=O)c1nc[nH]c1C(=O)NCc1ccc(CNC(=O)OC(C)(C)C)cc1,-30,68*,-38,33*,6,2
COc1ccc(NC(=O)c2c(Nc3ccccc3)sc(C(=O)c3ccc(F)cc3)c2N)cc1,1,14,-15,28*,2,4
Cc1ccc(NS(=O)(=O)c2ccc(C3CCCCC3)cc2)cc1,-10,21,-18,27*,2,5
Cc1cc(NC(=O)C(C)SCC(=O)OC(C)C(=O)Nc2ccc(F)cc2Cl)no1 (stereo unspecified),11,-14,8,-3,-4,0
COc1ccccc1NS(=O)(=O)c1ccc(C(=O)N2CCCC(C(F)(F)F)C2)cc1 (stereo unspecified),-2,11,-3,4,7,8
CN(Cc1nccn1C)C(=O)c1ccc(OC2CCN(CCc3ccccc3)CC2)cc1,-19,47*,-11,28*,-6,-9
COC(=O)Nc1nncs1,14,-16,4,0,-1,0
COCCOc1ccc(C(F)(F)F)cc1NC(=O)c1ccccc1,5,-10,-5,1,-5,1
Brc1ccccc1OCCCN1CCCC1,-11,16,-3,12,-6,-8
CCOc1ccc(NC(=O)CN2C(=O)NC(CCSC)C2=O)cc1 (stereo unspecified),8,-10,12,-3,-1,0
CCOc1cc(/C=C2/SC(=S)N(Cc3ccccc3)C2=O)ccc1O,8,2,-1,26,15,42*
CSc1cccc(CN2CCC(Oc3cccc(C(=O)N4CCCC4)c3)CC2)c1,-5,-3,-15,28*,-7,-8
CC(C)(C)OC(=O)NCCCC[C@H](NC(=O)c1nc[nH]c1C(=O)N[C@@H](CCCCNC(=O)OC(C)(C)C)C(=O)OC(C)(C)C)C(=O)OC(C)(C)C,-5,17,-16,-2,-2,2
O=C(Nc1ccccc1)Nc1ccc(Cl)c([N+](=O)[O-])c1,-7,19,-15,28*,2,11
SMILES,CHRM1 PAM,CHRM1 antagonist,M5 PAM,M5 antag,CHRM1 agonist,CHRM5 agonist
O=C(NCc1ccccc1)NC1(C(=O)N2CCOCC2)CCCCC1,-6,9,42*,-8,-2,-3
CS(=O)(=O)N1CCc2cc(S(=O)(=O)Nc3ccc4c(c3)OCCO4)ccc21,-24,33*,-21,12,3,12
Cc1cc(C)cc(C(=O)NCC(=O)OCC(=O)NCC(F)(F)F)c1,13,-19,18*,-9,0,1
CCC1CCCCN1CCCNC(=O)CCCOc1cc(=O)n(C)c2ccccc12 (stereo unspecified),-29,49*,-19,13,-10,-10
Cc1cc(N2CCCCC2)nc2ccccc12,-20,30,-20,14,-8,-18
COc1ccc(N(C)S(=O)(=O)c2cccc(C(=O)Nc3ccc4c(c3)OCCO4)c2)cc1,-2,12,-18,12,-1,3
CCC(C)N1CCN(C(=O)C2CCN(S(=O)(=O)c3c(C)noc3/C=C/c3ccco3)CC2)CC1 (stereo unspecified),-24,80*,1,9,-6,-8
CC(=O)c1ccccc1OCCCN1CCCCC1,-19,38*,-11,-1,-5,-12
O=S(=O)(NCCc1ccncc1)c1cc(Br)ccc1F,1,-17,-3,7,-3,-3
CC(C)(C)C(=O)NC(=S)NNC(=O)c1ccc(-c2ccccc2)cc1,-24,103*,-39,97*,115*,101*
Cc1ccc(S(=O)(=O)NNC(=O)C2CCN(Cc3ccccc3)CC2)cc1,-21,80*,-18,53*,-5,-5
Cc1ccc(-n2c(-c3ccc(Cl)cc3)n[nH]c2=S)c(C)c1,8,-13,-2,30*,-5,4
Cc1cccc(NC(=O)CSc2nc3ccccc3c(=O)n2C)c1,-13,20,-8,8,-2,2
CCOC(=O)CC1CCCCN1C(=O)c1cc(COc2cccc3cnccc23)on1 (stereo unspecified),-20,72*,-15,40*,6,10
CC(C)Cc1ccc(C(C)C(=O)Nc2ccc(O)cc2)cc1 (stereo unspecified),-15,50*,-6,27*,54*,44*
O=C(NOCc1ccccc1)c1ccc(Cl)cc1,-22,41*,-1,-3,-7,-1
O=C(Nc1ccc(S(=O)(=O)NCc2ccccc2)cc1)Nc1ccc2c(c1)OCO2,-12,27*,-7,10,3,3
NS(=O)(=O)c1ccc(NC(=S)Nc2nn(Cc3ccc(Cl)cc3Cl)cc2Cl)cc1,4,-5,4,-4,2,1
CCC(C)NC(=O)c1ccc(N2CC3CC(C2)c2cccc(=O)n2C3)c(NC(=O)c2c(F)cccc2F)c1 (stereo unspecified),-4,-4,-2,-1,22*,-1
